A selection: hits, their analogues and other compounds. The true share with any hit is near 6.6%.
BAP1 inh = inhibitors of BAP1 deubiquitinase, primary screen, biochemical, Ub-AMC fluorescence, kinetic. calls only at 20 µM. recombinant BAP1, Ub-AMC hydrolysis fluorescence kinetic; hits give low values. AID 436, 2006. Ubiquitin carboxyl-terminal hydrolase BAP1 (Homo sapiens), Q92560. actives 0.48% (n = 72,000);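 active means activity remaining at or below 50% of control, provided the compound also passes the data quality filters; inactive means the rest, including low values that fail the filters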;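 further: 100% = DMSO wells rate and 0% = substrate alone blank rate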
HER2 expr 66K = inhibitors of Her2 protein expression, primary screen, SKBR-3 cells, AlphaScreen, 66K library; AID 645, 2007; actives 0.69% (n = 65,000); SKBR-3 HER2 protein level, 18-24 h; hits give low values; Receptor tyrosine-protein kinase erbB-2 (Homo sapiens), P04626; HER2 level % of control, % at 10 µM;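 active means HER2 level under 5% of the carrier-only control; inconclusive means no clear call, values can overlap the other calls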;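 further: 100% = DMSO carrier and 0% = 500 nM PU-H71 HSP90 inhibitor; lower value means stronger loss of Her2 protein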
HEK293 NFkB inh = inhibitors of PMA/ionomycin-induced NF-kB reporter, primary screen, antigen receptor NF-kB inhibitor project, cell-based, HEK-293 luciferase reporter, luminescence; actives 0.21% (n = 62,000); inhibition, % at 3 µM; HEK-293 NF-kB luciferase reporter; AID 465, 2006;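 active means inhibition above the mean of all tested compounds plus 3 SD, cut at about 40% in these data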;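 further: 0% = stimulated DMSO wells and 100% = 10 µM reference inhibitor 5653914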
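System – HEK-293 cells with stable firefly luciferase reporter driven by four HIV NF-kB elements · Doses – one dose, 3 µM · Schedule – 1 h compound pre-incubation, 16 h PMA/ionomycin at 37 °C · Technique – luminescence from luciferase substrate reagent · Measure – percent inhibition normalized per plate to DMSO and reference-inhibitor controls · Replicates – tested once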
M1 antag = antagonists of rat M1 muscarinic receptor; AID 628, 2007; Muscarinic acetylcholine receptor M1 (Rattus norvegicus), P08482; CHO-M1 cells, Fluo-4 calcium, ACh EC80 antagonist mode; hits give low values; B-score at 10 µM; actives 3.4% (n = 64,000);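 active means calcium fluorescence response, raw or row-and-column corrected B-score, differing from the plate sample mean either way at a set confidence level, mostly lower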
M1 agonist = M1 muscarinic receptor agonists, primary screen, CHO-M1 cells, Fluo-4 calcium, agonist mode; actives 3% (n = 64,000); Fluo-4 calcium fluorescence; hits give high values; B-score at 10 µM; Muscarinic acetylcholine receptor M1;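 active means fluorescence rise, raw or as B-score row- and column-corrected plate score, outside the 99.7% band of its plate's samples, either direction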
JNK3 blocker = JNK3 kinase activity inhibitors, primary screen, biochemical, human, purified enzyme | Mitogen-activated protein kinase 10 (Homo sapiens), P53779 | HTS | inhibition, % at 8 µM | actives 0.61% (n = 60,000); in the data active means inhibition above about 17%;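 further: 0% = DMSO and 100% = reference inhibitor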
M1 agonist conf = rat M1 muscarinic receptor agonists, confirmation, CHO-M1 cells, Fluo-4 calcium, duplicate retest | fluorescence change (max-min) at 10 µM | AID 1488, 2009 | actives 19% (n = 1,700) | shares compounds with M1 agonist | Fluo-4 calcium fluorescence, agonist mode; actives lie on both sides;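 active means fluorescence change differs from the solvent-only DMSO control mean at a set confidence level in both duplicate runs; inconclusive means differs from solvent-only control mean in just one of two runs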;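 further: an EC20 dose of acetylcholine follows compound addition during the same imaging run; raw fluorescence intensity difference in instrument units with no normalization to controls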
M4 agonist ctr = agonist activity at rat M4 receptor, confirmation, counter-screen for M1 allosteric modulator project, cell-based, agonist mode. CHO M4/Gqi5 cells, Fluo-4 calcium fluorescence; actives lie on both sides. AID 1741, 2009. actives 9% (n = 1,700). fluorescence change (max-min) at 10 µM. shares compounds with M1 agonist;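 active means fluorescence change differing from the plate's solvent-only control wells at 99.7% confidence in both duplicates, whether higher or lower; inconclusive means differs from solvent controls in only one of two duplicates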
* hit, by the source's call; i = inactive; ? = inconclusive; . = not tested or not shown.

SMILES	BAP1 inh	HER2 expr 66K	HEK293 NFkB inh	M1 antag	M1 agonist	JNK3 blocker	M1 agonist conf	M4 agonist ctr
CCn1nc(C)c(/C=C2\CCCC3=C2OC(N)=C(C#N)C3c2c(C)nn(CC)c2C)c1C (configuration not stated)	i	80	29	0.5	14*	-7	100*	?
COc1ccc(-c2nnc(SCC(=O)c3cc(C)n(Cc4cccs4)c3C)o2)cc1	i	52	5	0.94	-0.63	-1	.	.
Cc1ccc(N2C(=O)CC(NCc3ccccc3F)C2=O)cc1 (configuration not stated)	i	.	.	.	.	.	.	.
Cc1cccc(Nc2nc(N)nc(CN3CCN(Cc4ccc5c(c4)OCO5)CC3)n2)c1	i	91	13	.	.	12	.	.
Cc1ccc(-c2nnn(CC(=O)N(CC(=O)NC3CCCC3)c3cnc4ccccc4c3)n2)o1	i	133	4	0.69	-0.95	4	.	.
O=C(CSCC(=O)N1CCCCC1)Nc1nc(-c2cccs2)cs1	i	94	-1	-1.8	5.7*	-8	8.5	-11
COc1ccccc1CNC(=O)CN(c1ccc(C)cc1)S(=O)(=O)c1c(C)n[nH]c1C	i	77	16	0.78	0.81	3	.	.
Cn1c(=O)c2c(nc(N3CCN(Cc4ccccc4)CC3)n2CCCc2ccccc2)n(C)c1=O	i	66	8	0.013	4.2*	7	-5.2	-9.5
COC(=O)C1=C(C)NC2=C(C(=O)CCC2)C1c1cccc([N+](=O)[O-])c1 (configuration not stated)	i	.	.	.	.	.	.	.
CCOC(=O)N1CCC(n2c(SCC(=O)NCc3ccccc3)nc3ccccc3c2=O)CC1	i	102	11	-1	3.6*	.	-6.3	-11
CCCCN(CCCC)c1nc2ccccc2nc1C(C#N)C(=O)NCCCOC (configuration not stated)	i	110	.	-16*	434*	-4	2697*	2698*
C=CCn1cc(C)c(=O)n(CC=C)c1=O	i	.	.	.	.	.	.	.
CC(=O)Nc1ccc(OCC(O)CN2CCN(c3ccc(C)c(Cl)c3)CC2)cc1 (configuration not stated)	i	105	4	-2.2	1.9*	-7	-1.2	-32
COc1ccccc1C1NC(=O)NC(C)=C1C(=O)OCC(C)C (configuration not stated)	i	.	.	.	.	.	.	.
Cc1nc(NC(C)c2ccccc2)c2oc3ccccc3c2n1 (configuration not stated)	i	80	5	-0.25	3.3*	-2	-22	-20
CCOc1ccc(CNC(=O)CCn2c(=O)oc3ccccc32)cc1OC	i	82	16	0.26	0.0016	-2	.	.
CCOc1ccc(-c2nc(CSCC(=O)N3CCN(C(=O)c4ccco4)CC3)c(C)o2)cc1	i	103	-10	-0.36	-3.5*	4	?	-42
Cc1cc(C)n(-c2nc(NCC3CCCO3)c3c4c(sc3n2)COC(C)(C)C4)n1 (configuration not stated)	i	69	-4	-0.99	3.4*	0	-18	-17
O=C(NCc1ccco1)c1sc(=S)n2c1[nH]c(=O)c1ccccc12	i	103	12	-2	12*	.	53	35
Cc1cc(C)n2nc(SCC(=O)N(C)Cc3ccccc3)nc2n1	i	111	7	1	2.1*	-1	-18	?
CC(C)c1ccc(C(=O)Nc2ccc(N3CCOCC3)cc2)cc1	.	119	.	.	.	.	.	.
N#Cc1c(-c2ccco2)cc(C2CC2)nc1SCC(N)=O	i	.	.	.	.	.	.	.
COC(=O)CN1CCN(C(c2ccccc2)c2ccccc2)CC1	i	105	2	-0.59	-0.041	1	.	.
COC(=O)CCC(=O)Nc1ccc(NC(C)=O)cc1	i	117	4	-1.9	5.5*	2	-8.9	-31
C=CCn1c(=O)c2c(nc3n2CC(C)CN3c2cccc(OC)c2)n(C)c1=O (configuration not stated)	i	75	13	0.26	1.9*	-2	-13	?
SMILES	BAP1 inh	HER2 expr 66K	HEK293 NFkB inh	M1 antag	M1 agonist	JNK3 blocker	M1 agonist conf	M4 agonist ctr
CCN1CCN(c2ccc(C(=O)Nc3ccc(Cl)cc3)cc2[N+](=O)[O-])CC1	i	.	.	.	.	.	.	.
O=C(CCCn1c(=S)[nH]c2cc3c(cc2c1=O)OCO3)N1CCN(c2ccccc2)CC1	i	88	14	-0.62	3.2*	.	?	-60
COc1ccc(CCNc2ncnc3c2oc2ccccc23)cc1OC	i	57	37	-4.1*	7.1*	2	17	4.6
COc1ccc(CN(Cc2ccccn2)C(=O)CN2C(=O)C(C)Oc3ccccc32)cc1 (configuration not stated)	i	83	17	-1.1	15*	6	-13	-39
N#Cc1nc(COc2ccccc2)oc1NCCN1CCOCC1	i	84	-10	0.086	0.65	.	.	.
CCCCCCOC(=O)C(C#N)c1nc2ccccc2nc1N1CCN(CC)CC1 (configuration not stated)	i	54	14	-1.1	4.1*	-4	-0.77	-7.2
CCOC(=O)N1CCC(N2Cc3cccc(C(=O)Nc4ccc(OC)c(OC)c4)c3C2=O)CC1	i	118	-11	-4*	9*	2	-29	-37
CC(C)Sc1nc(N)c2c3c(sc2n1)CN(C)CC3	.	134	11	0.04	-0.6	.	.	.
COc1ccc(-c2cc(C(F)(F)F)nc(N3CCCCCC3)n2)cc1	.	78	8	0.23	4.6*	.	-3.6	?
CCn1c(C(=O)N2CCC(C(=O)NCCCSC3CCCCC3)CC2)cc2sccc21	i	68	2	0.092	2.5*	-10	-19*	-49
Cc1cc(C)n2cc(CSc3nc4cc([N+](=O)[O-])ccc4s3)nc2n1	i	.	.	.	.	.	.	.
O=C(Nc1cccc(-c2nc3cccnc3s2)c1)c1ccco1	i	56	-4	-1.5	6*	11	?	-50
CCOC(=O)c1c(N=CC=Cc2ccc([N+](=O)[O-])cc2)sc2c1CCCC2	i	.	.	.	.	.	.	.
O=C(c1nn2c(C(F)(F)F)c3c(nc2c1Cl)-c1ccccc1CC3)N1CCOCC1	i	.	.	.	.	.	.	.

From PubChem
